# According to ChEMBL document CHEMBL4680124, “2-Styryl-4-aminoquinazoline derivatives as potent DNA-cleavage, p53-activation and in vivo effective anticancer agents” (Eur J Med Chem, 2020):
# Active and inactive are the calls of the source. The calls are words filed in the database; no cut-off is given here.
# Key:
# MGC-803 [1] = test: Induction of apoptosis in human MGC-803 cells assessed as cell shrinkage at 0.5 to 2.5 uM incubated for 24 hrs by Hoechst 33258 staining based analysis; assay type: functional; details: dose 0.5-2.5 µM
# How it was run: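 MGC-803 cells treated in six-well plates, fixed in 4% paraformaldehyde for 10 min, washed, stained with Hoechst 33258 for 5 min, and examined for nuclear morphology by fluorescence microscopy.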
# MGC-803 [2] = test: Antitumor activity against human MGC-803 cells xenografted in BALB/C nude mouse assessed as tumor growth inhibition at 10 mg/kg, ip administered every 2 days and measured 3 times per week; assay type: functional, organism-based; details: time 2.0 day
# How it was run: (§1)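 Male BALB/c nude mice, 6 weeks old, given 5×10^6 MGC-803 cells s.c. in the flank. When tumors reached about 80 mm3, mice were randomized (n = 6/group) and dosed i.p. every 2 days. Vehicle was 5% DMSO in saline. Drug solutions were 1.0 or 2.0 mg/mL (DMSO/saline). Tumor length and width plus body weight were measured three times weekly; volume = lw²/2. Mean ± SD.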
# MGC-803 [3] = test: Cell cycle arrest in human MGC-803 cells assessed as accumulation at G1 phase at 0.5 uM after 48 hrs by propidium iodide staining-based flow cytometric analysis (reference value: 46.96 %); assay type: functional
# MGC-803 [4] = test: Induction of DNA damage in human MGC-803 cells assessed as increase in p53 level at 2.5 uM measured after 24 hrs by Western blot analysis; assay type: functional, cell-based
# How it was run: (§2)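 MGC-803 cells (2×10^6) plated overnight, then treated for 24 h at 0.5, 1.0 or 2.5 µM (test agent) or 5.0 µM (comparator). Whole-cell lysates separated by SDS-PAGE, transferred to PVDF and probed with primary antibodies. AP-linked anti-rabbit IgG, ECL detection, β-actin loading control. Representative of three experiments.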
# MGC-803 [5] = test: Induction of apoptosis in human MGC-803 cells assessed as activation of caspase 9 at 2.5 uM incubated for 24 hrs by flow cytometric analysis (reference value: 2.82%); assay type: functional
# MGC-803 [6] = test: Induction of intracellular Ca+ level in human MGC-803 cells at 0 to 2.5 uM after 24 hrs by fluo-3 AM dye based flow cytometric analysis; assay type: functional, cell-based; details: dose 0-2.5 µM
# How it was run: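 MGC-803 cells in six-well plates exposed 24 h to 0.5, 1.0 or 2.5 μM. Cells were harvested, washed in cold PBS and loaded with Fluo-3 AM for 30 min at 37 in the dark. After three PBS washes, intracellular Ca2+ fluorescence was read by flow cytometry. Three independent experiments.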
# Calf thymus DNA = test: Binding affinity to calf thymus DNA assessed as quenching in emission band measured at 0.5:1 to 5:1 compound to EB ratio by ethidium bromide competitive displacement assay; details: Bos taurus
# How it was run: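 Competitive displacement using EB (10 µM) with ct-DNA (20 µM) in Tris-HCl, pH 7.4, 25 °C. Compound added stepwise from 10 to 100 µM; 5 min equilibration after each addition, then fluorescence emission recorded (slits 5 nm). Quenching constant from the Stern–Volmer equation.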
# MGC-803 [7] = test: Induction of apoptosis in human MGC-803 cells assessed as late apoptotic cells at 2.5 uM measured after 24 hrs by Annexin-V/propidium iodide staining-based flow cytometric analysis (Rvb =0.93%)
# MGC-803 [8] = test: Cell cycle arrest in human MGC-803 cells assessed as accumulation at G2/M phase at 0.25 uM after 48 hrs by propidium iodide staining-based flow cytometric analysis (reference value: 7.94%); assay type: functional
# MGC-803 [9] = test: Induction of apoptosis in human MGC-803 cells assessed as increase in Bak expression at 0.5 to 2.5 uM measured after 24 hrs by Western blot analysis; details: dose 0.5-2.5 µM
# MGC-803 [10] = test: Induction of apoptosis in human MGC-803 cells assessed as viable cells at 1 uM measured after 24 hrs by Annexin-V/propidium iodide staining-based flow cytometric analysis (Rvb =92.2 %); details: MGC-803, 24 h
# MGC-803 [11] = test: Induction of apoptosis in human MGC-803 cells assessed as increase in Bim expression at 0.5 to 2.5 uM measured after 24 hrs by Western blot analysis; assay type: functional, cell-based; details: dose 0.5-2.5 µM
# How it was run: (§3)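 MGC-803 cells (2×10^6) cultured overnight, then exposed 24 h to 0.5, 1.0 or 2.5 μM, or 5.0 μM for the reference agent. Lysates were resolved by SDS-PAGE, transferred to PVDF and probed with primary antibodies. Detection used AP-linked anti-rabbit IgG and ECL. β-actin served as loading control.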
# MGC-803 [12] = test: Induction of apoptosis in human MGC-803 cells assessed as increase in p21 protein expression upto 2.5 uM incubated for 24 hrs by Western blot analysis; assay type: functional, cell-based; details: dose microM <=2.5, time 24.0 hrs; how it was run: as §3
# [13] = Induction of mitochondria membrane potential loss in human MGC-803 cells assessed as increase in green fluorescence at 2.5 uM incubated 24 hrs by JC-1 probe based flow cytometry analysis (reference value: 4.67%); assay type: functional
# MGC-803 [14] = test: Antitumor activity against human MGC-803 cells xenografted in BALB/C nude mouse assessed as tumor growth inhibition at 10 mg/kg, ip administered every 2 days and measured 3 times per week for 16 days; assay type: functional; set-up: scale not given: the % may be the effect or the level left; details: time 16 day; how it was run: as §1
# MGC-803 [15] = test: Induction of apoptosis in human MGC-803 cells assessed as decrease in Bcl-2 expression at 0.5 to 2.5 uM measured after 24 hrs by Western blot analysis; assay type: functional, cell-based; details: dose 0.5-2.5 µM; how it was run: as §2
# MGC-803 [16] = test: Induction of apoptosis in human MGC-803 cells assessed as increase in Bax expression at 0.5 to 2.5 uM measured after 24 hrs by Western blot analysis; assay type: functional, cell-based; details: dose 0.5-2.5 µM; how it was run: as §2
# Mus musculus = test: Toxicity against BALB/c nude mouse xenografted with human MGC-803 cells assessed as body weight at 10 mg/kg, ip administered every 2 days and measured 3 times per week for 16 days; assay type: organism-based; details: in vivo, 384 h, time 16 day
# How it was run: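 Male BALB/c nude mice, 6 weeks old, received 5×10^6 MGC-803 cells subcutaneously in the flank. At about 80 mm3, mice were randomized (n = 6/group). They were dosed i.p. every 2 days with vehicle (5% DMSO in saline, v/v) or drug in DMSO/saline at 1.0 or 2.0 mg/mL. Body weight was recorded three times weekly; mean ± SD.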
# MGC-803 [17] = test: Cell cycle arrest in human MGC-803 cells assessed as accumulation at S phase at 0.5 uM after 48 hrs by propidium iodide staining-based flow cytometric analysis (reference value: 45.1 %); assay type: functional
# MGC-803 [18] = test: Induction of apoptosis in human MGC-803 cells assessed as increase in nuclear chromatin condensation at 0.5 to 2.5 uM incubated for 24 hrs by Hoechst 33258 staining based analysis; assay type: functional, cell-based; details: dose 0.5-2.5 µM
# How it was run: (§4)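 Cells in six-well plates were treated for the indicated time, then fixed 10 min in 4% paraformaldehyde and washed twice in PBS. Nuclei were stained 5 min with Hoechst 33258, washed twice in PBS and examined by fluorescence microscopy.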
# MGC-803 [19] = test: Induction of apoptosis in human MGC-803 cells assessed as necrotic cells at 2.5 uM measured after 24 hrs by Annexin-V/propidium iodide staining-based flow cytometric analysis (Rvb =6.05%)
# MGC-803 [20] = test: Induction of apoptosis in human MGC-803 cells assessed as nuclear fragmentation incubated at 0.5 to 2.5 uM for 24 hrs by Hoechst 33258 staining based analysis; assay type: functional, cell-based; details: dose 0.5-2.5 µM; how it was run: as §4
smiles,measurement,setting,value
NCCCCNc1nc(/C=C/c2ccc([N+](=O)[O-])cc2)nc2ccccc12,Activity,MGC-803 [1],Active
same,Activity,MGC-803 [2],Active
same,Activity,MGC-803 [3],1.44%
same,Activity,MGC-803 [4],Active
same,Activity,MGC-803 [5],57.35%
same,Activity,MGC-803 [6],Active
same,Activity,Calf thymus DNA,Active
same,Activity,MGC-803 [7],55.9%
same,Activity,MGC-803 [8],55.43%
same,Activity,MGC-803 [9],inactive
same,viability at 1 µM,MGC-803 [10],55.3%
same,Activity,MGC-803 [11],Active
same,Activity,MGC-803 [12],Active
same,Activity,[13],22.6%
same,Activity,MGC-803 [14],35.9%
same,Activity,MGC-803 [15],Active
same,Activity,MGC-803 [16],Active
same,Activity,Mus musculus,Non-Toxic
same,Activity,MGC-803 [17],25.89%
same,Activity,MGC-803 [18],Active
same,Activity,MGC-803 [19],1.27%
same,Activity,MGC-803 [20],Active
